We go through 35 molecules from PubChem BioAssay AID743061 (The Scripps Research Institute Molecular Screening Center, 2013).

In the assay the target is Methionine--tRNA ligase, mitochondrial (Homo sapiens) (UniProt Q96GW9). The experiment in a line: inhibitors of human mitochondrial MetRS, late-stage follow-up, selectivity assay for T. brucei MetRS inhibitor project, biochemical, radioactivity, round 1 (AID 743061).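 Also: 0% = DMSO with full reaction and 100% = DMSO wells lacking tRNA.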 Conditions: recombinant human mtMetRS, [3H]Met tRNA charging, at 10 µM, stronger effect = higher value. In a few lines:
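System: human mitochondrial MetRS enzyme / Buffer or medium: pH 8.0 reaction buffer containing 2.5 mM ATP / Probe or stimulus: 240 nM [3H]methionine with bulk E. coli tRNA acceptor / Doses: 10 and 1 µM / Times: 15 min compound–enzyme preincubation, then 1 h reaction at room temperature / Detection: scintillation counts of TCA-precipitated charged tRNA on filters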
A word on the inhibition: it is the change of the read-out against control, counted positive when it falls. In the case of `O=C(NCc1nc2ccccc2[nH]1)C1=C[C@H](c2ccc(Br)cc2)C[C@H](OCCCCO)O1`, the inhibition is -2.4%. `O=C(NCCc1nc2ccccc2[nH]1)c1c(F)cccc1F`: the inhibition amounted to 0.73%.

With `CC(C)c1nc2ccc(C(=O)N(C)CCc3nc4ccc(F)cc4[nH]3)cc2o1`, the inhibition was found to be 0.38%. Take `O=C(CSC1CC(=O)N(c2cccc(Cl)c2)C1=O)Nc1ccc(Br)cc1` (stereo not given): the inhibition amounted to 1.19%. The figure for `O=C(NCc1nc2ccccc2[nH]1)C1=C[C@H](C2CC2)C[C@H](OCc2ccc(CO)cc2)O1` is 12.6%. `CCOC(=O)N1CCC(Nc2c(Nc3ccc(F)cc3)c(=O)c2=O)CC1`: the inhibition is -4.56%. As to `CC1Cc2ccccc2N1C(=O)Cn1cc(C(=O)C(=O)N2CCOCC2)c2ccccc21` (stereo not given), the inhibition came out at 7.77%.

On to `CC(=O)N(CCc1ccccc1)C1CC(=O)N(c2ccc(Br)cc2)C1=O` (stereo not given), for which the inhibition turned out to be 2%. The figure for `O=C(Cn1cc(C(=O)C(=O)N2CCOCC2)c2ccccc21)NCc1ccccc1` is 10.3%. The figure for `O=C(Cn1cc(C(=O)C(=O)N2CCCC2)c2ccccc21)Nc1ccccc1` is -0.86%; for `CC(=O)c1ccc(N2CCN(C(=O)CCCn3c(=O)[nH]c4ccc(Br)cc4c3=O)CC2)cc1` it is 7.87%. For the molecule `O=C(NNC(=O)c1cc(-c2ccc(Cl)c(Cl)c2)nc2ccccc12)Nc1ccccc1`, the inhibition was -11.2%. With `CCc1ccc2c(c1)c1nnc(SCC(=O)Nc3ccc4c(c3)OCO4)nc1n2C`, the inhibition was determined as 5.87%. The value for `O=C(Cn1cc(C(=O)C(=O)N2CCOCC2)c2ccccc21)NCC1CCCO1` (stereo not given) was 5.42%; that for `COc1ccccc1-n1c(SCC(=O)Nc2ccc(Cl)cc2)nc(O)c(Cc2ccccc2)c1=O` was -19.7%; that for `CN(Cc1cc(Cl)cc(Cl)c1)[C@H]1C[C@H]2c3[nH]c4ccccc4c3CCN2C(=O)[C@H]1CO` was 80.3%.

Take `Brc1cnc2nc(SCc3nc4ccccc4[nH]3)[nH]c2c1`: the inhibition is -14.2%. The value for `O=C(C[C@H]1C(=O)N(Cc2ccccc2)C[C@@H]1c1ccc(Br)cc1)Nc1ccc(Br)cc1` was -8.54%; that for `Cc1cccc(NC(=O)C2CC(=O)n3c(nc4ccccc43)N2)c1` (stereo not given) was 6.78%. The value for `O=C(CCC(=O)Nc1cccc([N+](=O)[O-])c1)NN=Cc1cccs1` was -14.1%; that for `Cc1ccc(C(=O)NCCc2nc3ccccc3[nH]2)cc1C` was 1.68%.

As to `O=C(CC=NOCc1ccc([N+](=O)[O-])cc1)Nc1ccc(Cl)cc1`, the inhibition is 1.47%. Consider `Cc1cccc2[nH]c(C3CCCN(C(=O)c4cccc5cccnc45)C3)nc12` (stereo not given), for which the inhibition stood at 2.39%.

Consider `COc1ccc2[nH]c3nc(SCC(=O)Nc4ccc5c(c4)OCO5)nnc3c2c1`, for which the inhibition came to 24.5%. The figure for `O=C(Cn1cc(C(=O)c2ccccc2)c2ccccc21)Nc1cccc(C(F)(F)F)c1` is 9.64%; for `Oc1c(Cl)cc(Cl)cc1CNc1nc2ccccc2[nH]1` it is 31.4%; for `COc1ccc(NC(=O)C2CC(=O)n3c(nc4ccccc43)N2)cc1` (stereo not given) it is -2.5%. Take `O=C(NCc1nc2ccccc2[nH]1)C1=C[C@H](c2ccc3c(c2)OCO3)C[C@H](OCCCCO)O1`: the inhibition came out at 10.2%. With `O=C(NCc1nc2ccccc2[nH]1)C1=C[C@@H](c2csc3ccccc23)C[C@@H](OCCCCO)O1`, the inhibition stood at 6.67%. The value for `O=C(NCc1nc2ccccc2[nH]1)C1=C[C@@H](c2ccccc2)C[C@@H](OCc2ccc(CO)cc2)O1` was 15.8%; that for `CCN(CC)C(=O)C(=O)c1cn(CC(=O)N2CCCc3ccccc32)c2ccccc12` was -1.92%; that for `O=C(NCCc1nc2ccccc2[nH]1)c1ccc(Cl)c(Cl)c1` was 27.7%. The value for `O=C(NCc1nc2ccccc2[nH]1)C1=C[C@@H](c2ccc(Br)cc2)C[C@@H](OCc2ccc(CO)cc2)O1` was 16.7%. The figure for `CC(C)(C)[C@H]1C=C(C(=O)NCc2nc3ccccc3[nH]2)O[C@@H](OCc2ccc(CO)cc2)C1` is 10.3%; for `CC(CC(=O)Nc1cccc(Br)c1)=NNC(=O)c1ccc(O)cc1O` it is 4.55%.
